The source made the active and inactive calls. The calls are words filed in the database; no cut-off is given here.
How the values were obtained:
[1] = molecular target: Fatty acid synthase (Homo sapiens) (UniProt P49327); test: (§1) Inhibition of FASN in human PC9 cells harboring FASN expression and EGFR delE746-A750 mutant assessed as disruption of AKT/FASN positive feedback loop by measuring FASN expression at 100 uM after 48 hrs in presence of exogenous lipid concentrate by Western immunoblot based densitometric assay relative to control; format: cell-based
Chain of Fatty acid synthase (Homo sapiens) (P49327 whole entry, looked up): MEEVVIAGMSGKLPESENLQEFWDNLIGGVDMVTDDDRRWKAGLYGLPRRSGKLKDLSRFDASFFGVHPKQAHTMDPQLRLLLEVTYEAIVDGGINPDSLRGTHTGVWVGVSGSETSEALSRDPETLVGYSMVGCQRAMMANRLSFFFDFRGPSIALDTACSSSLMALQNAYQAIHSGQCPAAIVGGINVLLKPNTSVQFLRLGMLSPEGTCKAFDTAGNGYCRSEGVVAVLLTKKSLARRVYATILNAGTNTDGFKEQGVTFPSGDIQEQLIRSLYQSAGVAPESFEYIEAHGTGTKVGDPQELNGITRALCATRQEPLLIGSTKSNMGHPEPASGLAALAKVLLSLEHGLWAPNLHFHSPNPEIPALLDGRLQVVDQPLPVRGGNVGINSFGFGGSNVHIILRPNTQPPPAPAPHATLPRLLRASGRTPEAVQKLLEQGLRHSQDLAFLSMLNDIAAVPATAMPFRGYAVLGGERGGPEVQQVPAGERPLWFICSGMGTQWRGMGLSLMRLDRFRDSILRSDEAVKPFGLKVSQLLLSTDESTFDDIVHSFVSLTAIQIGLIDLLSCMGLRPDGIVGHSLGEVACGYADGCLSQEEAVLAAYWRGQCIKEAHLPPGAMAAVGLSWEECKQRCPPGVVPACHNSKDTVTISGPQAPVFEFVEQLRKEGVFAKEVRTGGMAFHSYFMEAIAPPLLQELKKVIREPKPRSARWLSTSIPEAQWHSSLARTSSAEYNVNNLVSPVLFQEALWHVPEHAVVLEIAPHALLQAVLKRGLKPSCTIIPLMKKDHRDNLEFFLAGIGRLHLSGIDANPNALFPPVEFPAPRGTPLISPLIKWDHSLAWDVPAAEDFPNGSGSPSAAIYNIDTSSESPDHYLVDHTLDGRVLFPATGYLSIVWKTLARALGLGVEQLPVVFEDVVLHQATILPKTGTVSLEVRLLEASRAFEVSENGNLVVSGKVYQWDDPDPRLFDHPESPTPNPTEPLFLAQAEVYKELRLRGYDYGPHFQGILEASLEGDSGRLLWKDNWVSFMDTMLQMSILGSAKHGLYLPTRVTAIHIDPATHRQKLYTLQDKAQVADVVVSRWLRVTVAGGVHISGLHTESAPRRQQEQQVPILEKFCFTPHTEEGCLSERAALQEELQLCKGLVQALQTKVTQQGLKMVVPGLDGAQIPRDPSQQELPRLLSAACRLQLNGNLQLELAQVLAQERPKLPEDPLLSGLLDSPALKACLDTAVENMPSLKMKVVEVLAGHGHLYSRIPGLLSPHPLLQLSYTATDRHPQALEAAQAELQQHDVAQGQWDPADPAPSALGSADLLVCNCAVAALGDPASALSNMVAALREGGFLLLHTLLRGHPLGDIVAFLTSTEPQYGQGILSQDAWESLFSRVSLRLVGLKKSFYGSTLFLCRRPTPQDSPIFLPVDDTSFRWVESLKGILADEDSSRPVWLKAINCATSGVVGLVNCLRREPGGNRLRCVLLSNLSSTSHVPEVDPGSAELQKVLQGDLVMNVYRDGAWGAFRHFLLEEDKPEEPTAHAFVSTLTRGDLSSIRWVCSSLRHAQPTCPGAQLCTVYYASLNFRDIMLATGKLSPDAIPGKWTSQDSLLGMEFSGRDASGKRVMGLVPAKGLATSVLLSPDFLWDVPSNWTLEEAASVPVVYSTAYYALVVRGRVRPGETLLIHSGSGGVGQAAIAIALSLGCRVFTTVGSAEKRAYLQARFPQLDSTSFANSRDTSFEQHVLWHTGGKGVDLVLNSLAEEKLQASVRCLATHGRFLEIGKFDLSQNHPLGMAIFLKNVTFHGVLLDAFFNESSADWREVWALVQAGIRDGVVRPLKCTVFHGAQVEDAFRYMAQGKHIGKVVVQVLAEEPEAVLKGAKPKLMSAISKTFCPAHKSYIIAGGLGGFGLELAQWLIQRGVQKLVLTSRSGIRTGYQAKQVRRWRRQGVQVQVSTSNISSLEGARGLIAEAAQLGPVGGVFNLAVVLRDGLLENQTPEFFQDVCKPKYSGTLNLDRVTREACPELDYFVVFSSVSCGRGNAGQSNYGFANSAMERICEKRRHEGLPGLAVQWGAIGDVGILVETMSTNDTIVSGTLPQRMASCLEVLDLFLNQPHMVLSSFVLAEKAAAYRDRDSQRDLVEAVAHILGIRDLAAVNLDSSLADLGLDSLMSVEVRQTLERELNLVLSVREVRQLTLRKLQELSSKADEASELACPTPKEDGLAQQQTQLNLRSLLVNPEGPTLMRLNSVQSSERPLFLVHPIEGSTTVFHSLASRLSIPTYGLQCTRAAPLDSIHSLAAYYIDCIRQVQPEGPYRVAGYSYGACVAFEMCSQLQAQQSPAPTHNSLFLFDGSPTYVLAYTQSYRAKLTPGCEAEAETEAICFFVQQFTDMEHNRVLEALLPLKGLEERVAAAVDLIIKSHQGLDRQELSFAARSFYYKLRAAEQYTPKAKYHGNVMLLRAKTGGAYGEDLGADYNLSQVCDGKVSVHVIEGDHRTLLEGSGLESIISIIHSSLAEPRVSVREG
Method in brief: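 PC-9 cells were seeded at 8 × 10^5 per 100 mm dish, attached overnight, then treated 48 h with compound plus chemically defined lipid concentrate. Cells were lysed in RIPA with protease inhibitors and protein quantified by BCA. Lysates were run on 8% SDS-PAGE and blotted to PVDF. Blots were probed for FASN (1:2,000, PBS-T/milk block) and GAPDH. ECL detection; FASN/GAPDH densitometry normalised to untreated control.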

PC-9 [2] = test: Antiproliferative activity against human PC9 cells harboring FASN expression and EGFR delE746-A750 mutant assessed as reduction in cell viability after 72 hrs by MTS assay; format: functional, cell-based; settings: PC-9, 72 h
Method in brief: (§2)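 ATCC-sourced cells. H1299, H1650, H1703 and PC-9 were grown in RPMI 1640 with 10% FBS. A549 was grown in high-glucose DMEM with 10% FBS and 1 mM pyruvate. SAEC was grown in BEGM. Cells were seeded at 3 × 10^3 per well (H1650 3.5 × 10^3) and left to attach overnight. Serial dilutions from DMSO stocks were added, 0.1% DMSO final, for 72 h at 37 °C, 5% CO2. Medium was replaced, MTS added, and A490 read after 2 h. IC50 was taken from % viability versus log concentration, 3 experiments.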

A549 = test: Antiproliferative activity against human A549 cells expressing FASN assessed as reduction in cell viability after 72 hrs by MTS assay; format: functional, cell-based; settings: A549, 72 h; method in brief: as §2
NCI-H1703 [3] = test: Antiproliferative activity against human NCI-H1703 cells expressing FASN assessed as reduction in cell viability after 72 hrs by MTS assay; format: functional, cell-based; settings: NCI-H1703, 72 h; method in brief: as §2
[4] = Selectivity index, ratio of IC50 for human SAE cells lacking FASN expression to IC50 for human A549 cells expressing FASN
Method in brief: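 The ratio IC50(SAEC)/IC50(NSCLC line) was calculated from 72 h MTS viability IC50 values.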

[5] = Selectivity index, ratio of IC50 for human SAE cells lacking FASN expression to IC50 for human NCI-H1703 cells expressing FASN
Method in brief: (§3)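 Index is the SAEC IC50 divided by the IC50 in the FASN-expressing NSCLC line. IC50s came from MTS viability after 72 h exposure at 37 °C, 5% CO2, DMSO 0.1% v/v. Absorbance was read at 490 nm after 2 h. The fit was % viability against log concentration, with 4 technical repeats and 3 independent experiments. NSCLC lines were grown in RPMI/10% FBS; SAEC in BEGM.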

NCI-H1650 = test: Antiproliferative activity against human NCI-H1650 cells expressing FASN assessed as reduction in cell viability after 72 hrs by MTS assay; format: functional, cell-based; settings: NCI-H1650, 72 h; method in brief: as §2
NCI-H1299 = test: Antiproliferative activity against human NCI-H1299 cells expressing FASN assessed as reduction in cell viability after 72 hrs by MTS assay; format: functional, cell-based; settings: NCI-H1299, 72 h; method in brief: as §2
[6] = molecular target: Fatty acid synthase (Homo sapiens) (UniProt P49327); test: as §1, with “measuring decrease in ratio of phosphoAKT/AKT” for “measuring FASN”, “hrs” for “hrs in presence of exogenous lipid concentrate”; format: cell-based
Method in brief: (§4)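 PC-9 cells were seeded at 8 × 10^5 per 100 mm dish and treated 48 h with compound, with or without chemically defined lipid concentrate (vehicle control included). RIPA lysates with protease inhibitors were BCA-quantified and run on 8% SDS-PAGE, then PVDF. Blots were probed for phospho-AKT Ser473 and total AKT (each 1:1,000, TBS-T/milk block). ECL detection; pAKT/AKT densitometry normalised to untreated control.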

[7] = molecular target: Fatty acid synthase (Homo sapiens) (UniProt P49327); test: Inhibition of full length human FASN transfected in HeLa cell lysates at 150 uM using acetyl Co-A/malonyl Co-A as substrate preincubated with enzyme for 2 hrs followed by substrate addition measured after 10 mins in presence of NADPH by microplate reader analysis; format: subcellular; settings: Lysate
Method in brief: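 Human FASN was made by coupled in vitro translation of a FASN plasmid; the legend calls this HeLa cell lysate. Lysate was diluted 3:7 in 100 mM potassium phosphate pH 6.5 with 1 mM EDTA, then preincubated with compound for 2 h at 37 °C. Buffer containing acetyl-CoA (55 µM) and NADPH (330 µM) was added, and the reaction started with malonyl-CoA solution (500 µM). A340 was read at 0 and 10 min, and inhibition taken against untreated lysate. Triplicates.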

[8] = Selectivity index, ratio of IC50 for human SAE cells lacking FASN expression to IC50 for human PC9 cells harboring FASN expression and EGFR delE746-A750 mutant; method in brief: as §3
[9] = molecular target: Fatty acid synthase (Homo sapiens) (UniProt P49327); test: Inhibition of FASN in human PC9 cells harboring FASN expression and EGFR delE746-A750 mutant assessed as disruption of AKT/FASN positive feedback loop by measuring decrease in FASN expression at 100 uM after 48 hrs by Western immunoblot based densitometric assay relative to control; format: cell-based
Method in brief: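 PC-9 or H1703 cells were seeded at 8 × 10^5 per 100 mm dish and treated for 48 h at 1 or 5 µM (or 5, 50 and 100 µM). RIPA lysates were BCA-quantified and run on 8% SDS-PAGE, then transferred to PVDF. Blots were probed for FASN, AKT, phospho-AKT S473 and GAPDH and detected by ECL. Bands were quantified by densitometry and normalised to vehicle control.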

NCI-H1703 [10] = test: Induction of apoptosis in human NCI-H1703 cells expressing FASN assessed as increase in late apoptotic cells at 100 uM after 72 hrs by Annexin-V FITC staining/PI-based flow cytometry; format: functional, cell-based
Method in brief: (§5)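 H1703 or PC-9 cells seeded at 1.5 × 10^5 cells/2 mL in 6-well plates and left to attach overnight. Treated at 100 µM, with a 0.1% DMSO vehicle control, at 37 °C and 5% CO2. Exposure is given as 72 h in the results and 48 h in the methods. Cells were harvested, rinsed in ice-cold PBS, stained with Annexin V-FITC/PI in binding buffer and read by flow cytometry. Early apoptosis was Annexin V+ only; late apoptosis was double positive. Triplicates.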

[11] = molecular target: Fatty acid synthase (Homo sapiens) (UniProt P49327); test: as §1, with “measuring ratio of phosphoAKT/AKT” for “measuring FASN”; format: cell-based; method in brief: as §4
[12] = Selectivity index, ratio of IC50 for human SAE cells lacking FASN expression to IC50 for human NCI-H1299 cells expressing FASN expression; method in brief: as §3
PC-9 [13] = test: Induction of apoptosis in human PC9 cells harboring FASN expression and EGFR delE746-A750 mutant at 100 uM after 72 hrs by Annexin-V FITC/PI staining-based flow cytometry; format: functional, cell-based; method in brief: as §5
[14] = Selectivity index, ratio of IC50 for human SAE cells lacking FASN expression to IC50 for human NCI-H1650 cells expressing FASN; method in brief: as §3
[15] = Cytotoxicity against human SAE cells lacking FASN expression assessed as reduction in cell viability after 72 hrs by MTS assay; format: cell-based; method in brief: as §2
[16] = molecular target: Fatty acid synthase (Homo sapiens) (UniProt P49327); test: Inhibition of full length human FASN transfected in HeLa cell lysates at 10 uM using acetyl Co-A/malonyl Co-A as substrate preincubated with enzyme for 2 hrs followed by substrate addition measured after 10 mins in presence of NADPH by microplate reader analysis; format: subcellular; settings: Lysate
Method in brief: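 Human FASN was made by in vitro translation from a FASN plasmid. Lysate was diluted 3:7 in 100 mM potassium phosphate, pH 6.5, 1 mM EDTA. It was preincubated with compound (10 µM final) for 2 h at 37 °C. Buffer containing acetyl-CoA (55 µM) and NADPH (330 µM) was added, then the reaction was started with malonyl-CoA (500 µM stock). A340 was read at 0 and 10 min; triplicates.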

PC-9 [17] = test: Antiproliferative activity against human PC9 cells harboring FASN expression and EGFR delE746-A750 mutant assessed as cell viability at 100 uM after 72 hrs in presence of exogenous lipid concentrate by MTS assay; format: functional, cell-based
Method in brief: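 PC-9 cells seeded at 3 × 10^3 cells/100 µL in RPMI 1640 and left to attach overnight. Compound added as for the viability assay, with DMSO at 0.1% v/v. After 6 h at 37 °C and 5% CO2, chemically defined lipid concentrate was added to 2% v/v final. Incubation then continued 72 h. Viability was read by MTS absorbance at 490 nm against untreated cells, in triplicate.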

With `O=C(O[C@@H]1Cc2c(O)cc(O)cc2O[C@@H]1c1cc(O)c(O)c(O)c1)c1cc(O)c(O)c(O)c1` [EPIGALOCATECHIN GALLATE] as the compound, how does the Ratio [1] read?
The Ratio was 0.89.

What about the IC50 (PC-9 [2]) of the same compound?
Its IC50 is 77.4 µM.

And the IC50 (A549)?
The IC50 was 185 µM.

What about the IC50 (NCI-H1703 [3]) of the same compound?
The IC50 was 17.1 µM.

What about the “Ratio IC50” value [4] of the same compound?
Its value is 0.6.

And the “Ratio IC50” value [5]?
Its value is 6.4.

What about the IC50 (NCI-H1650) of the same compound?
The IC50 was 24.8 µM.

And the IC50 (NCI-H1299)?
The IC50 was 20.6 µM.

And the Ratio [6]?
The Ratio was 0.14.

And the inhibition [7]?
The inhibition was “Active”.

What about the “Ratio IC50” value [8] of the same compound?
The value was 1.4.

And the Ratio [9]?
Its Ratio is 0.06.

And the Activity (NCI-H1703 [10])?
The Activity was “Active”.

And the Ratio [11]?
The Ratio was 0.67.

What about the “Ratio IC50” value [12] of the same compound?
Its value is 5.3.

And the Activity (PC-9 [13])?
Its Activity is “Active”.

And the “Ratio IC50” value [14]?
The value was 4.4.

What about the IC50 [15] of the same compound?
The IC50 was 110 µM.

What about the inhibition [16] of the same compound?
The inhibition was “inactive”.

What about the inhibition (PC-9 [17]) of the same compound?
Its inhibition is “inactive”.

— ChEMBL document CHEMBL4406830, “Galloyl esters of trans-stilbenes are inhibitors of FASN with anticancer activity on non-small cell lung cancer cells” (Eur J Med Chem, 2019)
